UBC13 polyUb: UBC13 polyubiquitin chain formation inhibitors, primary screen, biochemical, TR-FRET, uHTS; inhibition, % at 20 µM; 330,000 tested, 0.47% active; AID 485273, 2010; in the data active = inhibition above about 45%, passing the limit was not always enough
Mdm2-MdmX inh: inhibitors of human Mdm2-MdmX association, primary screen, cell-based, luminescence, split luciferase, SaOS-2, uHTS; 330,000 tested, 3% active; Protein Mdm4 (Homo sapiens) + E3 ubiquitin-protein ligase Mdm2 (Homo sapiens), …; SaOS-2 split-luciferase Mdm2/MdmX complementation; inhibition, % at 8 µM; AID 485346, 2010;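 active = inhibition of at least 50% at 8 µM in the primary screen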
XBP1 UPR activ: activators of adaptive XBP1 UPR arm, primary screen, cell-based, CHO-XBP1 luciferase reporter, luminescence, uHTS. IRE1-XBP1 UPR activation; percent of tunicamycin response, DMSO as zero. activation, % at 20 µM. 330,000 tested, 0.33% active;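 active = versus positive control, 20 µM dose yields 30% or more activation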;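 note: 100% = tunicamycin at 10 µg/mL and 0% = DMSO only wells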
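Assay system: IRE1-XBP1 luciferase reporter CHO line. Input: 1000 cells/well. Buffer or medium: F12 with 10% serum. Doses: 20 µM, 1% DMSO. Times: overnight seeding at 37 °C, 6 h compound treatment at 37 °C. Technique: Steady-Glo luciferase glow luminescence, 10 min after reagent addition.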
Apaf1 inhib: inhibitors of human Apaf-1 apoptosome, primary screen, biochemical, DEVD-Rh110 fluorescence, uHTS; reconstituted apoptosome caspase-3 activity; inhibition, % at 20 µM; AID 489030, 2010; Apoptotic protease-activating factor 1 (Homo sapiens), O14727; 330,000 tested, 0.71% active; active = inhibition of at least 40% at 20 µM;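 note: plate controls were DMSO wells for no effect and DEVD-CHO caspase inhibitor wells for full effect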
Target sequence (O14727 whole entry, looked up): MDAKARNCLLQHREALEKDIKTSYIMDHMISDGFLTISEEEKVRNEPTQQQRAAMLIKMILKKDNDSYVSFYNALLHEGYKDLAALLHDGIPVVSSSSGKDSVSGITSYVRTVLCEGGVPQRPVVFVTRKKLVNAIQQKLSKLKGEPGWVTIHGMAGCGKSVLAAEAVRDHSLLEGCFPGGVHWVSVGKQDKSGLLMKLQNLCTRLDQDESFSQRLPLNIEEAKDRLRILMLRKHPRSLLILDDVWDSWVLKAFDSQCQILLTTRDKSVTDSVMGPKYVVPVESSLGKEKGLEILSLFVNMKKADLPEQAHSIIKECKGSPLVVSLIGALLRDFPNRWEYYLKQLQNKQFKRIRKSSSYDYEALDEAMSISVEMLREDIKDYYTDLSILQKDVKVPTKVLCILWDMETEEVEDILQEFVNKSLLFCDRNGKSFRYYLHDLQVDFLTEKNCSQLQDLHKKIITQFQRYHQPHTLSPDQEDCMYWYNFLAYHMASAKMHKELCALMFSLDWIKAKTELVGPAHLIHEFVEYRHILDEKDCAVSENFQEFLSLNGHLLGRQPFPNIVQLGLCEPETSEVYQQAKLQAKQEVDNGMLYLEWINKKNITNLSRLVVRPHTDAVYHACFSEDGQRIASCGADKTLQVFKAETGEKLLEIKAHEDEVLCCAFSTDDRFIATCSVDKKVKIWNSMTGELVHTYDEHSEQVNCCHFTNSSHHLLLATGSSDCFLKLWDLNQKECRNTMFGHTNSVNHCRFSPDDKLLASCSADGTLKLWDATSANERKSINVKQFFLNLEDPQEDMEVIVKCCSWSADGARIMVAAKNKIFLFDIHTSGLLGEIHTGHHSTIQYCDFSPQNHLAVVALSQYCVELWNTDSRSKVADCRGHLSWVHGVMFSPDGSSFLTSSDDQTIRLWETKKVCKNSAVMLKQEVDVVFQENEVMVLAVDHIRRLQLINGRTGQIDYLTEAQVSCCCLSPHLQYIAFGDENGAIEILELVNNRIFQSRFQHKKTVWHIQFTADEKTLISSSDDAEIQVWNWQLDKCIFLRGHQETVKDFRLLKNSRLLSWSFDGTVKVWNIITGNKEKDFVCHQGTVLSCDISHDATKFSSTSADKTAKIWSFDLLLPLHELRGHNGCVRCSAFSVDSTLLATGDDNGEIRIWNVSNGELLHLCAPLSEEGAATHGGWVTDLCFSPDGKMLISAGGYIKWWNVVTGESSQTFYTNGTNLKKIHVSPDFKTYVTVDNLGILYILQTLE
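detection = Rh110 fluorescence intensity | test system = biochemical Apaf-1 apoptosome reconstitution | also added = cytochrome c and DEVD-Rh110 substrate | schedule = 30 min plus 50 min, RT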
UPR CHOP act: activators of apoptotic CHOP UPR arm, primary screen, cell-based, CHO-CHOP luciferase reporter, luminescence, uHTS; AID 449763, 2010; 330,000 tested, 0.34% active; activation, % at 10 µM; UPR activation; percent of tunicamycin response over DMSO baseline;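 active = at 10 µM dose, activation of 40% or more, normalized to positive control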;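 note: 100% = tunicamycin at 10 µg/mL and 0% = DMSO alone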
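measured by = luciferase luminescence | assay system = CHO-CHOP cells, stable luciferase reporter of PERK-eIF2a-CHOP signalling | amount = 500 reporter cells seeded per well | timing = 6 h compound exposure at 37 °C after overnight seeding | controls = positive tunicamycin 10 µg/mL, negative DMSO alone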
XBP1 UPR conf: IRE1-XBP1 UPR arm activators, confirmation, cell-based, CHO-XBP1 luciferase reporter, luminescence, single concentration. shares compounds with XBP1 UPR activ. activation, % at 20 µM. 1,000 tested, 63% active;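 active = reporter signal at least 30% of the positive control's activation in two or more of four replicate wells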;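 note: plate controls were DMSO negative control for no effect and tunicamycin 10 µg/mL positive control for full effect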
Active calls of the source: *. Compounds with a hit are over-represented: about 4.1% of the library has one in this group of screens.

`CC1CCCN(c2ccc(C(=O)NCc3cccs3)cn2)C1` (stereo unspecified) gave UBC13 polyUb 9.0, Mdm2-MdmX inh -32.9, XBP1 UPR activ 37.6*, Apaf1 inhib -8.4, UPR CHOP act 4.7 and XBP1 UPR conf 31.9*.
Cc1cc(N2C(=O)C(=O)/C(=C(/O)c3ccc(F)cc3)C2c2ccc(Cl)cc2)no1 (stereo unspecified) was read as UBC13 polyUb -14.5, Mdm2-MdmX inh -7.6, XBP1 UPR activ 33.0*, Apaf1 inhib 9.0, UPR CHOP act -1.1 and XBP1 UPR conf 1.6.
Screening COc1ccc(C)cc1NCc1cc(=O)oc2cc(-c3ccccc3)c(O)cc12 returned UBC13 polyUb -5.6, Mdm2-MdmX inh 15.7, XBP1 UPR activ 52.8*, Apaf1 inhib 5.5, UPR CHOP act 0.8 and XBP1 UPR conf 9.7.
Screening Nc1c(Cl)c(Cl)nc(C(=O)OCC(=O)N2CCCC2=O)c1Cl returned UBC13 polyUb 4.2, Mdm2-MdmX inh -4.6, XBP1 UPR activ -1.9, Apaf1 inhib 2.6 and UPR CHOP act -0.3.
`CCN(C(=O)CSc1nc2ccccc2n1C)C1CCS(=O)(=O)C1` (stereo unspecified) gave UBC13 polyUb 1.7, Mdm2-MdmX inh 11.8, XBP1 UPR activ 0.5, Apaf1 inhib -11.3 and UPR CHOP act 0.5.
For C[C@@H]1C[C@H]2[C@@H]3CCC4=CC(=O)C=C[C@]4(C)[C@@]3(Cl)[C@@H](O)C[C@]2(C)[C@@]1(OC(=O)c1ccco1)C(=O)CCl the results were UBC13 polyUb -30.8, Mdm2-MdmX inh 37.3, XBP1 UPR activ 78.6*, Apaf1 inhib 20.4, UPR CHOP act 5.5 and XBP1 UPR conf 58.2*.
CCOC(=O)c1ccc(N2Cc3ccccc3C2=NC(=O)c2cccc([N+](=O)[O-])c2)cc1 was read as UBC13 polyUb -1.7, Mdm2-MdmX inh -63.5, XBP1 UPR activ 56.1*, Apaf1 inhib -1.0, UPR CHOP act 16.4 and XBP1 UPR conf 5.3.
`COc1cc(CNCCO)cc(Cl)c1OCc1ccccc1Cl` gave UBC13 polyUb 21.4, Mdm2-MdmX inh 25.1, XBP1 UPR activ 8.0, Apaf1 inhib 7.7 and UPR CHOP act -1.0.
Screening COc1ccc(-c2[nH]c(-c3ccc(Cl)cc3)nc2SCC(=O)Nc2nccs2)cc1 returned UBC13 polyUb -11.9, Mdm2-MdmX inh 20.4, XBP1 UPR activ 45.7*, Apaf1 inhib 6.3, UPR CHOP act 0.8 and XBP1 UPR conf 12.3.
For COc1ccc(-c2nn(C)c3sc(C(=O)NCc4ccco4)cc23)cc1OC the results were UBC13 polyUb 41.8, Mdm2-MdmX inh -0.1, XBP1 UPR activ -1.4, Apaf1 inhib 1.6 and UPR CHOP act 1.0.
For Cc1c(C(=O)Nc2nccs2)oc2ccc(Br)cc12 the results were UBC13 polyUb 17.2, Mdm2-MdmX inh -123.5, XBP1 UPR activ 48.1*, Apaf1 inhib -1.1, UPR CHOP act 16.7 and XBP1 UPR conf 79.0*.
O=C(N/N=C/c1ccc2cccc(OCc3ccccc3)c2n1)c1ccc(Br)cc1 was read as UBC13 polyUb 14.1, Mdm2-MdmX inh 21.4, XBP1 UPR activ 2.3, Apaf1 inhib 10.2 and UPR CHOP act 0.9.
For NS(=O)(=O)c1ccc(NC(=S)NC(=O)c2ccc(-c3ccccc3)cc2)cc1 the results were UBC13 polyUb -6.0, Mdm2-MdmX inh 42.8, XBP1 UPR activ 50.4*, Apaf1 inhib -21.8, UPR CHOP act 15.5 and XBP1 UPR conf 25.0.
For COc1cc(CNc2ccc(N3CCCCC3)cc2)ccc1OCC(=O)NC(C)(C)C the results were UBC13 polyUb -1.7, Mdm2-MdmX inh 28.6, XBP1 UPR activ -5.1, Apaf1 inhib 16.9 and UPR CHOP act 2.0.
For CN1CCCN(C(=O)c2c(F)cccc2Cl)CC1 the results were UBC13 polyUb -2.6, Mdm2-MdmX inh -2.3, XBP1 UPR activ 0.6, Apaf1 inhib -7.0 and UPR CHOP act 0.7.
O=C(CN(Cc1ccco1)C(=O)c1ccc(F)cc1)Nc1ccccc1Br was read as UBC13 polyUb 7.9, Mdm2-MdmX inh -4.8, XBP1 UPR activ -3.3, Apaf1 inhib -0.2 and UPR CHOP act -0.6.
For COCCCNCC1C(Oc2ccc(Cl)cc2)C(=O)N1c1ccccc1C (stereo unspecified) the results were UBC13 polyUb -6.6, Mdm2-MdmX inh 19.7, XBP1 UPR activ 36.2*, Apaf1 inhib 0.5, UPR CHOP act 0.0 and XBP1 UPR conf -1.3.
For COc1cccc(COC(=O)Cc2ccc(S(=O)(=O)N3CCOCC3)s2)c1OC the results were UBC13 polyUb 2.0, Mdm2-MdmX inh -8.6, XBP1 UPR activ -1.5, Apaf1 inhib -1.7 and UPR CHOP act 2.2.
O=[N+]([O-])c1ccc(N2CCN(c3ccccc3O)CC2)c(Cl)c1 was read as UBC13 polyUb -5.4, Mdm2-MdmX inh -0.8, XBP1 UPR activ -0.6, Apaf1 inhib 18.4 and UPR CHOP act 0.2.
Screening C=CCOc1ccc(Br)cc1CNCCCN1CCOCC1 returned UBC13 polyUb 13.5, Mdm2-MdmX inh 20.3, XBP1 UPR activ -1.3, Apaf1 inhib 4.2 and UPR CHOP act 0.4.
For COc1ccc(/C=C/CN2CCCC(CO)(Cc3cccc(Cl)c3)C2)cc1 (stereo unspecified) the results were UBC13 polyUb -3.4, Mdm2-MdmX inh 9.6, XBP1 UPR activ -4.7, Apaf1 inhib -6.4 and UPR CHOP act 1.2.
For COc1ccc(-c2cc(C(F)F)n3ncc(C(=O)Nc4ccc(C(=O)N5CCOCC5)cc4)c3n2)cc1 the results were UBC13 polyUb 16.1, Mdm2-MdmX inh 42.4, XBP1 UPR activ 33.0*, Apaf1 inhib 15.0, UPR CHOP act 6.2 and XBP1 UPR conf 51.6*.
For NC(=S)Nc1ccc(Oc2ccc(NC(N)=S)cc2)cc1 the results were UBC13 polyUb 3.8, Mdm2-MdmX inh 1.9, XBP1 UPR activ -3.5, Apaf1 inhib -10.0 and UPR CHOP act -0.2.
`O=C(NCCc1ccccc1F)C1CCCN(c2nc3ccccc3s2)C1` (stereo unspecified) gave UBC13 polyUb 12.3, Mdm2-MdmX inh 6.0, XBP1 UPR activ -4.8, Apaf1 inhib 11.0 and UPR CHOP act 3.2.
For C#CCn1c(=NC(=O)c2ccc(Br)s2)sc2cccc(OC)c21 the results were UBC13 polyUb inconclusive, Mdm2-MdmX inh -1.8, XBP1 UPR activ 73.4*, Apaf1 inhib 8.0, UPR CHOP act 6.2 and XBP1 UPR conf 72.9*.
For COCOc1cc(O)c(C(=O)/C=C/c2ccccc2)c(OCOC)c1 the results were UBC13 polyUb 4.0, Mdm2-MdmX inh 40.7, XBP1 UPR activ 40.3*, Apaf1 inhib 0.0, UPR CHOP act 22.4 and XBP1 UPR conf 27.5.

Screening data: PubChem BioAssay, Sanford-Burnham Center for Chemical Genomics
